SENP7 inh: SENP7 protease inhibitors, primary screen, biochemical, luminescence, uHTS | 330,000 compounds, 1.5% hits | AID 434973, 2010 | inhibition, % at 5 µM | recombinant SENP7, Z-RLRGG-aminoluciferin luminescence, 40 min | Sentrin-specific protease 7 (Homo sapiens), Q9BQF6;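 active = inhibition above about 50% at the single test dose, limit read from the data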;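 note: plate controls were DMSO with enzyme for no effect and no enzyme buffer wells for full effect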
Target sequence (Q9BQF6 706-1050 limits assumed): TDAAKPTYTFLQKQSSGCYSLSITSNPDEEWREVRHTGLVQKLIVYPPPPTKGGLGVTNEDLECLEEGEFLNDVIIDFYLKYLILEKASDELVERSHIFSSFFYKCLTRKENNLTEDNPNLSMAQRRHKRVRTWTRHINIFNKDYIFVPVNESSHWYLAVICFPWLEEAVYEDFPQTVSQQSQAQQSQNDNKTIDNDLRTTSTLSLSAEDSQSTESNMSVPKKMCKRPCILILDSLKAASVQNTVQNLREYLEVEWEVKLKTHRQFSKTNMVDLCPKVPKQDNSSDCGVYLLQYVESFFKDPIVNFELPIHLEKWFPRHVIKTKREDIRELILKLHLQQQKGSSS
Platelet DG rel: inhibitors of platelet dense granule secretion, primary screen, cell-based, MLPCN, human platelets; human platelet-rich plasma, SFLLRN dense granule ATP release, luminescence; AID 1663, 2009; inhibition, %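 (compounds screened at 7.5 µM in platelet-rich plasma)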; 300,000 compounds, 0.22% hits;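 active = mean replicate score, as percent of positive control, at or above 50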
SENP8 block-1: human SENP8 protease inhibitors, primary screen, biochemical, fluorescence, Nedd8 protein substrate, uHTS; inhibition, % at 20 µM; AID 602440, 2012; recombinant SENP8; 360,000 compounds, 0.64% hits; Sentrin-specific protease 8 (Homo sapiens), Q96LD8; in the data active = inhibition mostly above about 40%, no sharp cut-off; inactive = mostly below about 27%
SENP6 block: SENP6 protease inhibitors, primary screen, biochemical, luminescence, uHTS | Sentrin-specific protease 6 (Homo sapiens), Q9GZR1 | Recombinant SENP6 catalytic domain, aminoluciferin luminescence | inhibition, % at 10 µM | 330,000 compounds, 1.8% hits;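 active = inhibition above about 50% at the single tested dose, limit read from the data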;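 note: plate controls were DMSO wells with enzyme for no effect and DMSO wells lacking enzyme for full effect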
SENP8 block-2: SENP8 protease inhibitors, primary screen, biochemical, luminescence; 330,000 compounds, 1.2% hits; inhibition, % at 10 µM; AID 2540, 2010; Sentrin-specific protease 8 (Homo sapiens), Q96LD8; purified SENP8, Z-RLRGG-aminoluciferin cleavage; in the data active = inhibition above about 50%
SENP1 inh: human SENP1 catalytic domain inhibitors, primary screen, biochemical, FRET, uHTS. recombinant SENP1 catalytic domain, CyPet-SUMO1-YPet FRET cleavage. 360,000 compounds, 0.21% hits. inhibition, % at 10 µM;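 active = inhibition at least 30% at 10 µM, raw YFP signal under a set limit, fluorescence ratio 0.5 to 1.5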;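 note: 0% = enzyme with DMSO and 100% = no enzyme wells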
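Assay system – human recombinant His6-tagged SENP1 catalytic domain enzyme · Input – SENP1 enzyme, 20 pM final · Buffer or medium – Tris pH 8 buffer plus EDTA, NaCl, BME, BSA, NP40, catalase · Schedule – 50 min reaction at room temperature · Technique – FRET read of cyan and yellow fluorescence · Control set – no-enzyme wells low, DMSO-plus-enzyme wells high control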
SENP8 conf-1: SENP8 protease inhibitors, retest, confirmation, biochemical, luminescence, single concentration; shares compounds with SENP7 inh; Recombinant SENP8, Z-RLRGG-aminoluciferin luminescence, 60 min; inhibition, % at 12.5 µM; 6,200 compounds, 40% hits; AID 488912, 2010;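 active = mean inhibition across replicates above about 50%, limit read from the data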
SENP6 confirm: SENP6 protease inhibitors, confirmation, biochemical, luminescence, single concentration; 6,200 compounds, 58% hits; recombinant SENP6, Z-RLRGG-aminoluciferin luminescence; AID 488915, 2010; inhibition, % at 12.5 µM; shares compounds with SENP7 inh
SENP7 confirm: SENP7 protease inhibitors, retest, confirmation, biochemical, luminescence, single concentration | shares compounds with SENP7 inh | recombinant SENP7, Z-RLRGG-aminoluciferin luminescence, 40 min | inhibition, % at 12.5 µM | 6,200 compounds, 69% hits | AID 488917, 2010
Casp3 select: caspase-3 protease inhibitors, confirmation, selectivity assay for SENP inhibitor project, biochemical, single concentration; AID 488918, 2010; shares compounds with SENP7 inh; 6,200 compounds, 60% hits; inhibition, % at 12.5 µM; purified caspase-3, Z-DEVD-aminoluciferin luminescence, 60 min;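 active = mean inhibition above about 50%, limit read from the data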;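 note: plate controls were enzyme with DMSO for no effect and wells without caspase-3 for full effect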
Luc interf: interferes with luciferase luminescence in SENP counter-screen; AID 488919; inhibition, % at 12.5 µM; Pre-incubated SENP8/Z-RLRGG-aminoluciferin, luciferase luminescence interference; 6,200 compounds, 39% hits; shares compounds with SENP7 inh;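 active = mean inhibition above about 50% when retested at one dose, limit read from the data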;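 note: plate controls were DMSO wells with completed reaction for no effect and substrate without enzyme for full effect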
SENP8 conf-2: human SENP8 protease inhibitors, confirmation, biochemical, Nedd8 protein substrate, single concentration; purified SENP8, Nedd8-AMC/pro-Nedd8 cleavage fluorescence, 30 min; shares compounds with SENP8 block-1; 1,400 compounds, 15% hits; AID 624319, 2012; inhibition, % at 25 µM; in the data active = inhibition mostly above about 39%, no sharp cut-off; inactive = mostly below about 34%
SENP1 conf: human SENP1 catalytic domain inhibitors, confirmation, biochemical, FRET endpoint, single concentration; inhibition, % at 10 µM; 520 compounds, 34% hits; recombinant SENP1, CyPet-SUMO1-YPet FRET cleavage; shares compounds with SENP1 inh; in the data active = inhibition mostly above about 35%, no sharp cut-off; inactive = mostly below about 32%;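 note: 0% = enzyme with DMSO and 100% = no enzyme control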
SENP1 kin conf: human SENP1 catalytic domain inhibitors, confirmation, biochemical, kinetic FRET, single concentration. shares compounds with SENP1 inh. recombinant SENP1, CyPet-SUMO1-YPet FRET kinetic cleavage. inhibition, % at 10 µM. 520 compounds, 26% hits; in the data active = inhibition mostly above about 32%, no sharp cut-off; inactive = mostly below about 29%;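 note: 0% = DMSO with enzyme and 100% = no enzyme substrate only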
* = called active by the depositor; nt = no result given. This is a sample that favours compounds with a hit; in the whole collection about 2.6% have one here.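 Rule for the calls, unless noted: active = mean inhibition above about 50% in the one-dose retest (limit read from the data); inactive = the rest.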

SMILES	SENP7 inh	Platelet DG rel	SENP8 block-1	SENP6 block	SENP8 block-2	SENP1 inh	SENP8 conf-1	SENP6 confirm	SENP7 confirm	Casp3 select	Luc interf	SENP8 conf-2	others
CC(=O)N1N=C(c2ccccc2)OC1c1ccc([N+](=O)[O-])s1 (centres undefined)	33	-1	61*	66*	33	0	15	24	0	-1	-1	39*
O=C1Cc2ccccc2C(=O)N1CCc1ccccc1	87*	-4	98*	97*	95*	1	86*	96*	86*	96*	12	88*
COc1ccccc1CNS(=O)(=O)c1ccc(-n2cnnn2)c(OC)c1	-4	2	9	-24	-1	0	nt	nt	nt	nt	nt	nt
Cc1cc2[nH]c(=O)c(=O)[nH]c2cc1S(=O)(=O)Nc1cccc(C)c1C	-16	-9	-257	-19	-5	0	nt	nt	nt	nt	nt	nt
Cc1cc(NC(=O)CS(=O)c2cn(Cc3cccc(Cl)c3)c3ccccc23)no1 (centres undefined)	nt	nt	12	nt	nt	0	nt	nt	nt	nt	nt	nt
CC(=O)Oc1ccc(C(=O)Cc2ccc3ccccc3n2)c(O)c1C	74*	9	33	-7	1	49*	-24	-14	-4	-1	-4	nt	SENP1 conf=25;SENP1 kin conf=19
COc1ccc(OC)c2c1C(=O)c1ccccc1C2=O	11	-4	nt	14	7	nt	nt	nt	nt	nt	nt	nt
CCOc1cccc(/C=C2\NC(=S)N(c3ccccc3)C2=O)c1O	87*	-2	10	92*	91*	48*	83*	98*	102*	94*	69*	nt	SENP1 conf=45*;SENP1 kin conf=18
CC(CN1CCCCC1)NC(=O)c1cccs1 (centres undefined)	1	4	16	13	6	-1	nt	nt	nt	nt	nt	nt
CCN1C(=O)c2cccc3c(NC(=O)C4CCCCC4)ccc1c23	72*	8	11	-6	0	40*	-8	-2	-5	-5	-6	nt	SENP1 conf=20;SENP1 kin conf=30*
